According to ChEMBL document CHEMBL1123883, “Structure-activity relationships in the 2-arylcarbapenem series: synthesis of 1-methyl-2-arylcarbapenems” (1987):
In brackets after ≈: the same amount, converted by molar mass.

What was measured:
[1] = biological target: T1, Dipeptidase 1 (Homo sapiens) (UniProt P16444); test: Susceptibility to mammalian dehydropeptidase DHP-1 relative to thienamycin
T1 sequence (whole entry): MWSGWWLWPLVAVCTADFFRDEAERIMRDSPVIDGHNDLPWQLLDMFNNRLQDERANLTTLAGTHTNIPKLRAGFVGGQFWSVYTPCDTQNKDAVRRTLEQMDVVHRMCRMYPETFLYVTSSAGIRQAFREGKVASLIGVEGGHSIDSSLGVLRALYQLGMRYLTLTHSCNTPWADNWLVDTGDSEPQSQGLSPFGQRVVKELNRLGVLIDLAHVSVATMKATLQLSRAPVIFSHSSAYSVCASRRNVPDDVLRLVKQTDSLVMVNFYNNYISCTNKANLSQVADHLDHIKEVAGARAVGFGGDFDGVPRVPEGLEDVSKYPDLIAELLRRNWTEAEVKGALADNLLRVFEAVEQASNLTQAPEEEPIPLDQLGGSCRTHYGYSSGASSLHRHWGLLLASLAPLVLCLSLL

Serratia = test: Antibiotic activity was determined against Serratia species (2); format: functional
Summary of the method: (§1)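 Inhibitory concentrations against the strains of each species were expressed as a ratio to the inhibitory concentration of thienamycin, the reference carbapenem, in the same strains.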

Enterococcus = test: Antibiotic activity was determined against Enterococcus (3); format: functional; summary of the method: as §1
Enterobacter = test: Antibiotic activity was determined against Enterobacter species (6); format: functional; summary of the method: as §1
Pseudomonas aeruginosa = test: Antibiotic activity was determined against Pseudomonas aeruginosa (5); format: functional; summary of the method: as §1
Proteus = test: Antibiotic activity was determined against Proteus species (5); format: functional, Proteus sp.; summary of the method: as §1
Escherichia coli = test: Antibiotic activity was determined against Escherichia coli(5); format: functional; summary of the method: as §1
Klebsiella sp. = test: Antibiotic activity was determined against Klebsiella species (5); format: functional; summary of the method: as §1
Staphylococcus aureus = test: Antibiotic activity was determined against Staphylococcus aureus (5); format: functional; summary of the method: as §1

Row | Structure (SMILES) | Relative susceptibility [1] | MIC (Serratia) | MIC (Enterococcus) | MIC (Enterobacter) | MIC (Pseudomonas aeruginosa) | MIC (Proteus) | MIC (Escherichia coli) | MIC (Klebsiella sp.) | MIC (Staphylococcus aureus)
1 | C[C@@H](O)[C@H]1C(=O)N2C(C(=O)[O-])=C(c3cccnc3)C[C@H]12.[K+] | 0.4 | 28 µg/mL | 6 µg/mL | 20 µg/mL | 0.05 µg/mL | 17 µg/mL | 9 µg/mL | 7 µg/mL | 1.5 µg/mL
2 | C[C@@H](O)[C@H]1C(=O)N2C(C(=O)[O-])=C(c3cccnc3)[C@H](C)[C@H]12.[K+] | 0.7 | 13 µg/mL | 2.5 µg/mL | 13 µg/mL | 0.05 µg/mL | 7 µg/mL | 12 µg/mL | 7 µg/mL | 1 µg/mL
3 | O=C(O)C1=C(c2ccccc2)CC2CC(=O)N12 (stereo not given) | 0.35 | 0.01 µg/mL (≈ 0.0436 µM) | 1 µg/mL (≈ 4.36 µM) | 0.2 µg/mL (≈ 0.872 µM) | 0.03 µg/mL (≈ 0.131 µM) | 0.03 µg/mL (≈ 0.131 µM) | 0.1 µg/mL (≈ 0.436 µM) | 0.04 µg/mL (≈ 0.174 µM) | 0.02 µg/mL (≈ 0.0872 µM)
4 | C[C@@H](O)[C@H]1C(=O)N2C(C(=O)[O-])=C(c3ccc(CO)cc3)[C@H](C)[C@H]12.[K+] | 0.22 | 1.2 µg/mL | 1.4 µg/mL | 1.1 µg/mL | 0.02 µg/mL | 5.3 µg/mL | 0.9 µg/mL | 0.7 µg/mL | 0.2 µg/mL
5 | C[C@@H](O)[C@H]1C(=O)N2C(C(=O)O)=C(c3ccc(CN)nc3)[C@H](C)[C@H]12 | 0.16 | 3.2 µg/mL (≈ 10.1 µM) | 2.8 µg/mL (≈ 8.82 µM) | 3.5 µg/mL (≈ 11 µM) | 0.08 µg/mL (≈ 0.252 µM) | 2.5 µg/mL (≈ 7.88 µM) | 1.5 µg/mL (≈ 4.73 µM) | 2.8 µg/mL (≈ 8.82 µM) | 0.5 µg/mL (≈ 1.58 µM)
6 | C[C@@H](O)[C@H]1C(=O)N2C(C(=O)[O-])=C(c3ccc(O)cc3)C[C@H]12.[K+] | 0.2 | 2.3 µg/mL | 7.5 µg/mL | 1.7 µg/mL | 0.06 µg/mL | 8 µg/mL | 2.8 µg/mL | 0.7 µg/mL | 0.4 µg/mL
7 | C[C@@H](O)[C@H]1C(=O)N2C(C(=O)[O-])=C(c3ccccc3)[C@H](C)[C@H]12.[K+] | 0.25 | 1 µg/mL | 2 µg/mL | 0.3 µg/mL | 0.02 µg/mL | 3.5 µg/mL | 0.5 µg/mL | 0.3 µg/mL | 0.2 µg/mL
8 | C[C@H](O)[C@H]1C(=O)N2C(C(=O)O)=C(c3ccc(CN)cc3)C[C@H]12 | 0.02 | – | – | – | – | – | – | – | –
9 | C[C@@H](O)[C@H]1C(=O)N2C(C(=O)[O-])=C(c3ccccc3)C[C@H]12.[K+] | 0.2 | 10 µg/mL | 5.7 µg/mL | 4.6 µg/mL | 0.03 µg/mL | 10 µg/mL | 2.5 µg/mL | 1.4 µg/mL | 0.5 µg/mL
10 | CC(O)[C@H]1C(=O)N2C(C(=O)O)=C(c3ccc(CN)cc3)C[C@H]12 (stereo not given in full) | – | 5.3 µg/mL (≈ 17.5 µM) | 9.2 µg/mL (≈ 30.4 µM) | 11 µg/mL (≈ 36.4 µM) | 0.3 µg/mL (≈ 0.992 µM) | 6.5 µg/mL (≈ 21.5 µM) | 3.5 µg/mL (≈ 11.6 µM) | 3.2 µg/mL (≈ 10.6 µM) | 1.5 µg/mL (≈ 4.96 µM)
11 | C[C@@H]1C(c2cccnc2)=C(C(=O)[O-])N2C(=O)[C@H]([C@@H](C)O)[C@@H]12.[K+] | 0.1 | 22 µg/mL | 0.15 µg/mL | 5 µg/mL | 0.03 µg/mL | 2.5 µg/mL | 3.5 µg/mL | 2.5 µg/mL | 0.15 µg/mL
12 | O=C(O)C1=C(c2cccnc2)CC2CC(=O)N12 (stereo not given) | 0.3 | 0.01 µg/mL (≈ 0.0434 µM) | 0.15 µg/mL (≈ 0.652 µM) | 0.02 µg/mL (≈ 0.0869 µM) | 0.1 µg/mL (≈ 0.434 µM) | 0.03 µg/mL (≈ 0.13 µM) | 0.01 µg/mL (≈ 0.0434 µM) | 0.02 µg/mL (≈ 0.0869 µM) | 0.002 µg/mL (≈ 0.00869 µM)
13 | C[C@@H](O)[C@H]1C(=O)N2C(C(=O)O)=C(c3ccc(CN)nc3)C[C@H]12 | 0.1 | 5.3 µg/mL (≈ 17.5 µM) | 8 µg/mL (≈ 26.4 µM) | 5.7 µg/mL (≈ 18.8 µM) | 0.2 µg/mL (≈ 0.659 µM) | 3.2 µg/mL (≈ 10.5 µM) | 3 µg/mL (≈ 9.89 µM) | 3 µg/mL (≈ 9.89 µM) | 1.9 µg/mL (≈ 6.26 µM)
14 | C[C@@H](O)[C@H]1C(=O)N2C(C(=O)O)=C(SCCN)C[C@H]12 [THIENAMYCIN] | 1 | 2.5 µg/mL (≈ 9.18 µM) | 5 µg/mL (≈ 18.4 µM) | 1.4 µg/mL (≈ 5.14 µM) | 5.8 µg/mL (≈ 21.3 µM) | 7.5 µg/mL (≈ 27.5 µM) | 0.3 µg/mL (≈ 1.1 µM) | 1.3 µg/mL (≈ 4.77 µM) | 0.04 µg/mL (≈ 0.147 µM)
15 | C[C@@H](O)[C@H]1C(=O)N2C(C(=O)[O-])=C(c3ccc(CO)cc3)C[C@H]12.[K+] | 0.28 | 7 µg/mL | 5 µg/mL | 4 µg/mL | 0.02 µg/mL | 15 µg/mL | 2 µg/mL | 2.3 µg/mL | 1 µg/mL
16 | C[C@@H](O)[C@H]1C(=O)N2C(C(=O)O)=C(c3ccc(CN)cc3)[C@H](C)[C@H]12 | 0.07 | 6.5 µg/mL (≈ 20.5 µM) | 3 µg/mL (≈ 9.48 µM) | 2.5 µg/mL (≈ 7.9 µM) | 0.13 µg/mL (≈ 0.411 µM) | 2 µg/mL (≈ 6.32 µM) | 1.6 µg/mL (≈ 5.06 µM) | 1.7 µg/mL (≈ 5.37 µM) | 0.4 µg/mL (≈ 1.26 µM)
